MrgX1 antagonist = blocks BAM8-22 activation of human MrgX1 receptor. Q96LB2. MRGX1-HEK293 calcium flux, Fluo-4, BAM8-22 antagonism; hits give low values. B-score at 10 µM. 1.3% of 310,000 active;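 active = calcium-response B-score plate-corrected more than 3 library SD below zero, starting fluorescence within 5 deviations, no agonist response on first addition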;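 note: peak minus trough fluorescence over baseline after final BAM8-22 challenge near maximal dose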
MrgX1 agonist = agonists of human MrgX1 receptor. MrgX1-HEK293 cells, Fluo-4 calcium fluorescence, agonist mode; hits give high values. Q96LB2. B-score at 10 µM. 0.44% of 310,000 active;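 active = calcium response B-score plate-corrected fluorescence ratio at least 3 library SD, with starting fluorescence B-score inside 5 SD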
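Test system: Stable human MrgX1 HEK293 cell line | Schedule: Overnight plating before 1 h dye loading | Read-out basis: Baseline-normalised fluorescence change ratio, B-scored | Detection: Kinetic calcium dye fluorescence, Fluo-4 NW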
RGS4 act = potentiators or activators of RGS4 | B-score at 10 µM | HEK293 M3R/inducible RGS4, carbachol calcium flux Fluo4; hits give low values | 0.92% of 310,000 active;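 active = B-score of the integrated calcium signal more than 4 SD below the library mean, with starting fluorescence not abnormally high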;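 note: negative B-score means reduced calcium response which marks RGS4 activation or potentiation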
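Material: Inducible-RGS4 HEK293 cells carrying M3 receptor; also added: carbachol at ECmax as muscarinic agonist stimulus; incubation: compound preincubation 20 min at room temperature before agonist; signal: Fluo4-AM (2 µM) calcium-flux fluorescence, kinetic read; measure: integrated calcium ratio converted to B score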
RGS4 inh = inhibitors of human RGS4; P49798; HEK293 M3R/RGS4 inducible, Fluo-4 calcium flux; hits give high values; triggered by carbachol at its EC20; B-score at 10 µM; 0.45% of 310,000 active; AID 463165;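 active = B-score, a plate-corrected calcium signal, over three deviations above library mean, with baseline fluorescence within five deviations of library mean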;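 note: RGS4 expression induced by doxycycline in cells with stable M3 receptor; B-score is computed from the integrated fluorescence ratio over baseline after carbachol; higher B-score means a larger calcium signal and so more RGS4 inhibition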
Target sequence (P49798 whole entry, looked up): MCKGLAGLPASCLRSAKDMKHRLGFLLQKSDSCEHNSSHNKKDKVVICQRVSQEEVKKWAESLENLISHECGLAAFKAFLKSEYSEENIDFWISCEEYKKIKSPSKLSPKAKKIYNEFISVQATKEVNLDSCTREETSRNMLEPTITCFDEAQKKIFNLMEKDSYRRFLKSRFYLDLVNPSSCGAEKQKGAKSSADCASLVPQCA
PHOSPHO1 block = inhibitors of human PHOSPHO1 phosphatase; recombinant PHOSPHO1, absorbance phosphatase assay; 1.1% of 290,000 active; inhibition, % at 13.3 µM; AID 1565; in the data active = inhibition above about 60%
Target sequence (Q8TCT1 whole entry, looked up): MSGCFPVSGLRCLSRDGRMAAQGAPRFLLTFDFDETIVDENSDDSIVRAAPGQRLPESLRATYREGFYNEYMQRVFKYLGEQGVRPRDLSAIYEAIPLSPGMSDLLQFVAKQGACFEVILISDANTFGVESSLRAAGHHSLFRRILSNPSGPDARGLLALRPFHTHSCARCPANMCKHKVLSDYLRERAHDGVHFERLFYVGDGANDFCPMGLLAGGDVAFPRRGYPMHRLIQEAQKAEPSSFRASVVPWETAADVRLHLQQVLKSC
MrgX1 allo act = human MrgX1 positive allosteric modulation, primary screen. B-score at 10 µM. Q96LB2. MrgX1-HEK293, Fluo-4 calcium flux, FDSS; hits give high values. 0.63% of 310,000 active. AID 588675;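 active = plate-corrected calcium response at least 3 library SD above typical, normal starting fluorescence, not activating the receptor alone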;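 note: compound read alongside a low EC10 to EC30 dose of BAM8-22 agonist; peak minus trough fluorescence over baseline measured at the second addition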
MrgX1 PAM conf = reconfirmed allosteric activator of human MrgX1 receptor. shares compounds with MrgX1 allo act. MrgX1-HEK293, Fluo-4 calcium fluorescence, FDSS. activation (ratio percentage), % at 10 µM. 13% of 1,200 active. AID 602413;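 active = ratio at least 3 SD above the weak peptide control, stable starting fluorescence, no direct agonism earlier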;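 note: compound followed by low BAM8-22 agonist challenge near EC20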
HEK293 Ca flux = MrgX1 antagonist counter-screen hit in parental HEK293 cells | fluorescence ratio F(max-min)/F0 at 10 µM | 2% of 4,000 active | shares compounds with MrgX1 antagonist | Fluo-4 calcium fluorescence, FDSS;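 active = duplicate-averaged calcium fluorescence ratio at least three times the standard deviation of buffer wells, a nonspecific response in parental cells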
HEK293 Ca counter = counter-screen for MrgX1 allosteric activators: effect in parental HEK293 cells; fluorescence ratio F(max-min)/F0 at 10 µM; AID 624114; shares compounds with MrgX1 antagonist; parental HEK293 calcium flux, Fluo-4 fluorescence ratio; hits give high values; 0.4% of 4,000 active;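 active = calcium fluorescence ratio, averaged over duplicates, at least 3 SD of the buffer-well ratio, meaning a nonspecific response in receptor-free cells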;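 note: untransfected parental HEK293 lacking MrgX1 used as counterscreen for MrgX1 allosteric activators; fluorescence change taken during the second addition on a kinetic imager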
HEK293 Ca cntr2 = MrgX1 activator counter-screen hit in parental HEK293 cells. shares compounds with MrgX1 antagonist. Fluo-4 calcium fluorescence (FDSS); hits give high values. fluorescence ratio F(max-min)/F0 at 10 µM. 8.7% of 4,000 active. AID 624115;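 active = calcium fluorescence ratio at least three times the spread of buffer wells, meaning a non-specific response in parental cells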
* = called active by the depositor; i = inactive; x = no result shown. Shown are actives, neighbours in structure and some others; about 4.5% of the full set was active somewhere.

SMILES | MrgX1 antagonist | MrgX1 agonist | RGS4 act | RGS4 inh | PHOSPHO1 block | MrgX1 allo act | MrgX1 PAM conf | HEK293 Ca flux | HEK293 Ca counter | HEK293 Ca cntr2
O=C1OCC/C1=C\OCCCO/C=C1\CCOC1=O | i | i | i | i | 41.8 | i | x | x | x | x
Cc1ccc(C2c3[nH]c4ccccc4c3C[C@H]3C(=O)N(c4ccccc4C(=O)N4CCC[C@@H]4C(=O)O)C(=O)N23)cc1 (stereo partly drawn) | i | i | i | i | 23.4 | i | x | x | x | x
Cc1ccncc1C(N)=O | i | i | i | i | 7.4 | 8.14* | i | i | i | i
O=C(NCCNC(=O)c1ccc(-c2ccc(Cl)c(Cl)c2)o1)c1cnccn1 | i | i | i | i | 46.9 | 7.24* | i | i | i | i
CCCc1cc(C(=O)N2CCCC(C(=O)c3cccc4ccccc34)C2)n(C)n1 (stereo not drawn) | i | i | i | i | 22.6 | 12.2* | i | i | i | i
CC1(C)c2ccccc2-c2nc3ccccc3cc2C1O (stereo not drawn) | i | i | i | i | 2.1 | 9.61* | i | i | i | i
Nc1nc2n(n1)C(c1cccc(Cl)c1)CC(c1ccc(F)cc1)N2 (stereo not drawn) | i | i | i | i | 2.7 | 9.68* | i | i | i | i
S=C(NCCCN1CCOCC1)Nc1cccc(Cl)c1 | i | i | i | i | 42.8 | 10.8* | i | i | i | i
CCCCn1c(SCC(=O)Nc2cc(C)on2)nnc1-c1cccs1 | i | i | i | i | 24.8 | 6.76* | i | i | i | i
CCOC(=O)CNC(=O)CSc1nc(-c2ccc(OC)cc2)ns1 | i | i | i | i | -84.5 | 11.9* | i | i | i | i
O=C(NC1CCCC1)c1ccc2c(c1)N(Cc1ccc(F)cc1)CCS2 | i | i | i | i | 15.9 | i | x | x | x | x
Cc1ccc(S(=O)(=O)c2nnn(-c3cccc(F)c3)c2N)cc1 | i | i | i | i | -12.6 | 8.85* | i | i | i | i
Cc1ccc(-c2cc(C(=O)Nc3ccc(S(=O)(=O)Nc4ncccn4)cc3)[nH]n2)c(O)c1C | i | i | i | i | 3.3 | i | x | x | x | x
O=C(NCCCn1ccnc1)c1nn2c(C(F)(F)F)cc(-c3ccccc3)nc2c1Cl | i | i | i | i | -8.2 | i | x | x | x | x
CNC(=O)c1cc2cc(OC)ccc2n1CCN(C)C | i | i | i | i | -5.3 | i | x | x | x | x
Cc1ccc(O)c(C(=O)c2cc(C#N)c(=O)n(-c3c(C)n(C)n(-c4ccccc4)c3=O)c2)c1 | i | i | i | i | 3.8 | i | x | x | x | x
N#Cc1cccc(C#N)c1Oc1ccc(S(=O)(=O)Nc2ccc(Cl)cc2)cc1 | i | i | i | i | 37.4 | i | x | x | x | x
CS(=O)(=O)c1ccc2nc(NC(=O)c3ccco3)sc2c1 | i | i | i | i | -6.2 | 9.02* | i | i | i | i
NNc1nc(-c2ccccc2Cl)nc2sc3c(c12)CCCC3 | i | i | i | i | 5.7 | 32.2* | i | i | i | i
COc1ccc(OC)c(C(=O)NC(CC(N)=O)c2ccc(NCCN3CCOCC3)c([N+](=O)[O-])c2)c1 (stereo not drawn) | i | i | i | i | 34.3 | i | x | x | x | x
O=C(O)C1=C[C@@H](c2coc3ccccc3c2=O)C[C@@H](OCCCCO)O1 | i | i | i | i | 17.7 | i | x | x | x | x
